KCNK3 inh: human KCNK3 channel inhibition, primary screen; actives 0.84% (n = 340,000); O14649; B-score at 10 µM; CHO-KCNK3 thallium flux, FluxOR fluorescence; active compounds read low;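 active = B-score under library mean minus 4 SD, starting fluorescence ratio at most library mean plus 5 SD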;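 note: more negative B-score means stronger inhibition of thallium flux through KCNK3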
KCNK9 block: human KCNK9 channel inhibition. HEK293 KCNK9, FluxOR thallium flux fluorescence; active compounds read low. B-score at 10 µM. actives 1.2% (n = 310,000). AID 488922;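 active = ratio B-score over 3 SD below the library mean, with starting fluorescence within 5 SD of its mean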;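 note: negative B-score means less thallium flux so channel inhibition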
hERG protect: hERG (human) protection from proarrhythmic block | Q12809 | CHO-hERG, FluxOR thallium flux, dofetilide IC70 present | activation (rescue from dofetilide block), less the hit threshold, % at 10 µM | actives 0.51% (n = 310,000) | AID 1511;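 active = activation above the mean of controls blocked by dofetilide plus 5 SD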;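 note: thallium influx through hERG after potassium depolarization seen as dye fluorescence rise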
KCNQ1 act: potentiates or activates the human KCNQ1 potassium channel; CHO-K1 KCNQ1, thallium flux FluxOR fluorescence; active compounds read high; AID 2648; P51787; actives 0.35% (n = 310,000); B-score at 10 µM;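 active = fluorescence ratio B-score, a plate-corrected score, at least three library SD, with initial intensity B-score within 5 SD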
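Doses: Single concentration per compound, DMSO matched to controls | Test system: KCNQ1-transfected CHO-K1 cells | Timing: 90 min dye loading and 20 min compound exposure, both at room temperature | Measured by: Kinetic FluxOR thallium fluorescence, 10-s 1-Hz baseline, 110-s post-stimulus read | Medium: Assay buffer with matched DMSO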
KCNQ1 block: inhibitors of human KCNQ1 potassium channel; CHO-K1 KCNQ1, FluxOR thallium flux fluorescence; active compounds read high; B-score at 10 µM; actives 1.3% (n = 310,000); AID 2642;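 active = compounds whose thallium flux B-score, printed positive for inhibition, exceeds three library SD while starting fluorescence stays within three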;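 note: channel opened by potassium depolarization with thallium stimulus after 20 min compound exposure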
Cl transport mod: modulates chloride dependent transport by human KCC2; AID 1456; B-score of Tl+ flux slope (higher = more flux/activation; lower = inhibition) at 10 µM; actives 2.2% (n = 190,000); Q9H2X9; KCC2 cells, thallium flux FluoZin-2 fluorescence;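 active = thallium flux slope and its plate-corrected score both differing from the plate sample mean at a set confidence after two filtering rounds, in either direction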;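 note: slope of fluorescence scaled to starting intensity during 10 to 20 s after thallium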
Target sequence (Q9H2X9 whole entry, looked up): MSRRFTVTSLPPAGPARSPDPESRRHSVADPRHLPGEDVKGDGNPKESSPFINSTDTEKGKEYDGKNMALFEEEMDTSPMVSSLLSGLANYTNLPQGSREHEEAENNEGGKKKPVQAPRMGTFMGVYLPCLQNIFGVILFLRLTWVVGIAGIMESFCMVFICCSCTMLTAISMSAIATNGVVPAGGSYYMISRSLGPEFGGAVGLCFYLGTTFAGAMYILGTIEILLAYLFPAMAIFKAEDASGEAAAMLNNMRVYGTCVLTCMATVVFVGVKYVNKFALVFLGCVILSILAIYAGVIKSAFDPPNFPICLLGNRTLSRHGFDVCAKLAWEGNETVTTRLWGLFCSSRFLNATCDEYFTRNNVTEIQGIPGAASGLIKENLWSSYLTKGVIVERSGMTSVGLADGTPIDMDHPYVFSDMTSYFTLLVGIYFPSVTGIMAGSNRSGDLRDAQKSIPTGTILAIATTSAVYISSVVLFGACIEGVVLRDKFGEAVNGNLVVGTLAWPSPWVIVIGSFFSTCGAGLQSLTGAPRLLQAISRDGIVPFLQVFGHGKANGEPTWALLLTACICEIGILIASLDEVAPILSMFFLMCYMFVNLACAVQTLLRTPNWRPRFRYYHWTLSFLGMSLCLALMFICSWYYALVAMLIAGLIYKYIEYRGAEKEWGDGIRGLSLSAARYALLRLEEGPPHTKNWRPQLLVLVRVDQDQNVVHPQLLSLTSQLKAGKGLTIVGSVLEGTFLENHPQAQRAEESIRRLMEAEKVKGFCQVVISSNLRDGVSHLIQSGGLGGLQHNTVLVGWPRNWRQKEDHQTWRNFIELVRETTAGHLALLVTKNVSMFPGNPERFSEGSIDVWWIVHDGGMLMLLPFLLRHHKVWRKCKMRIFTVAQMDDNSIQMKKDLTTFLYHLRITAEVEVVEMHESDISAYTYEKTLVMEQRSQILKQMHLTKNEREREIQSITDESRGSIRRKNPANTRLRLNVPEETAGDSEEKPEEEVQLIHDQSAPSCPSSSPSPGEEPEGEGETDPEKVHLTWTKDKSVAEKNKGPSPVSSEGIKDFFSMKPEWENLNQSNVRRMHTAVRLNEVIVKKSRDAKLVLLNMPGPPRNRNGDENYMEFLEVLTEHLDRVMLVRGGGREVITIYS
KCNK9 inh conf: confirmation of human KCNK9 potassium channel inhibitors; shares compounds with KCNK9 block; HEK293 KCNK9 cells, FluxOR thallium flux fluorescence; inhibition, % at 10 µM; actives 43% (n = 4,900);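 active = thallium signal inhibited by more than 5 SD of the compound-free buffer control wells, on both duplicate plates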;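 note: 0% = assay buffer control wells without compound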
Kir2-1 spec: selectivity of KCNK9 modulators against mouse Kir2.1. shares compounds with KCNK9 block. Kir2.1 cells, FluxOR thallium flux fluorescence. inhibition, % at 10 µM. actives 4% (n = 4,900);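 active = thallium signal drop more than 5 SD beyond the mean of the no-compound control wells, seen in both duplicate plates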;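 note: signal is fluorescence rise after thallium addition divided by baseline fluorescence; plate controls were assay buffer only for no effect and full block by chlorpromazine control for full effect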
KCNK9 uninduced: second counter-screen for KCNK9 modulators: effect in non-induced cells. AID 492997. inhibition, % at 10 µM. actives 40% (n = 4,900). shares compounds with KCNK9 block. non-induced KCNK9-HEK293, FluxOR thallium flux;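 active = thallium signal drop beyond 5 SD of the untreated control mean, on both duplicate plates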;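 note: plate controls were buffer only IC0 wells for no effect and SID17386958 at its maximal inhibitory level for full effect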
KCNK3 confirm: confirmation of human KCNK3 two-pore domain potassium channel inhibitors; shares compounds with KCNK3 inh; CHO-KCNK3 thallium flux, FluxOR fluorescence; 0% buffer, 100% carvedilol maximal block; ratio percent of control, % at 10 µM; actives 99% (n = 2,400); AID 651638;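 active = ratio percent of control, averaged over triplicates, above buffer control mean plus 5 SD, cut at about 64% in these data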;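 note: ratio is the fluorescence rise from min to max over baseline after thallium stimulus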
KCNK3 noninduced: activity in cells without induced KCNK3 expression | shares compounds with KCNK3 inh | non-induced KCNK3 parental cells, FluxOR thallium flux; active compounds read low | thallium flux ratio (lower = more inhibition) at 10 µM | actives 40% (n = 2,400) | AID 651747;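 active = thallium flux ratio, averaged over three wells, more than 5 SD below the buffer control mean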;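 note: host cells are CHO cells without KCNK3 induction; ratio is peak minus trough fluorescence over baseline then normalized to buffer controls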
* marks the source's active call; other numbers are inactive results. In the library only some 4.1% were active in any assay of this set; here they are far more common.

O=C1C(=Cc2cccn2-c2ccccc2)C(=O)c2ccccc21 was read as KCNK3 inh inactive, KCNK9 block inactive, hERG protect 1.5, KCNQ1 act inactive, KCNQ1 block inactive and Cl transport mod 1.27.
For CC1CCC(C(C)C)C(=O)/C1=C/c1ccc(N)cc1 (stereo not drawn) the results were KCNK3 inh inactive, KCNK9 block inactive, hERG protect -7.1, KCNQ1 act inactive, KCNQ1 block inactive and Cl transport mod 0.536.
Screening COc1ccc(NC(=O)C2CCN(c3ncnc4c3nc3n4CCCCC3)CC2)cc1Cl returned KCNK3 inh inactive, KCNK9 block inactive, hERG protect -5.1, KCNQ1 act inactive and KCNQ1 block inactive.
`CC(C)(C)c1ccc(/C=C/C(=O)N2CCc3ccccc3C2)cc1` gave KCNK3 inh -11.3*, KCNK9 block inactive, hERG protect -4.2, KCNQ1 act inactive, KCNQ1 block 13*, Cl transport mod 0.4, KCNK9 inh conf inactive, Kir2-1 spec inactive, KCNK9 uninduced 26.5%*, KCNK3 confirm 124.3* and KCNK3 noninduced 0.153*.
Screening Cc1c(C(=O)N(C)Cc2cccc(F)c2)oc2c(Cl)cccc12 returned KCNK3 inh -10.7*, KCNK9 block -13.9*, hERG protect -10.3, KCNQ1 act inactive, KCNQ1 block inactive, KCNK9 inh conf 47.0%*, Kir2-1 spec inactive, KCNK9 uninduced 49.0%*, KCNK3 confirm 104.0* and KCNK3 noninduced inactive.
Clc1ccc2nc3c4ccccc4cnn3c2c1 was read as KCNK3 inh inactive, KCNK9 block inactive, hERG protect -6.0, KCNQ1 act inactive, KCNQ1 block inactive and Cl transport mod -0.667.
`O=C(CC(c1ccc(F)cc1)c1ccco1)Nc1nccs1` (stereo not drawn) gave KCNK3 inh -10.7*, KCNK9 block -8.12*, hERG protect -7.4, KCNQ1 act inactive, KCNQ1 block inactive, Cl transport mod -1.42, KCNK9 inh conf 32.0%*, Kir2-1 spec inactive, KCNK9 uninduced 33.5%*, KCNK3 confirm 110.3* and KCNK3 noninduced 0.157*.
Screening COc1ccc(-c2noc(CNC(=O)c3ccoc3C)n2)cc1 returned KCNK3 inh inactive, KCNK9 block inactive, hERG protect -4.1, KCNQ1 act inactive and KCNQ1 block inactive.
Screening O=C(CSc1nc2ccccc2c(=O)n1CC1CCCO1)Nc1ccccc1Cl (stereo not drawn) returned KCNK3 inh -12.2*, KCNK9 block -7.62*, hERG protect -6.3, KCNQ1 act inactive, KCNQ1 block inactive, KCNK3 confirm 104.0* and KCNK3 noninduced inactive.
Screening COc1ccc(OCC(=O)N2CCN(C(=O)c3ccc(F)cc3)CC2)cc1 returned KCNK3 inh inactive, KCNK9 block inactive, hERG protect -0.7, KCNQ1 act inactive and KCNQ1 block inactive.
Screening CCOc1cc(CN2CCN(c3cccc(C(F)(F)F)c3)CC2)ccc1OC returned KCNK3 inh inactive, KCNK9 block inactive, hERG protect -3.6, KCNQ1 act inactive, KCNQ1 block inactive, Cl transport mod -0.404, KCNK9 inh conf inactive, Kir2-1 spec inactive and KCNK9 uninduced inactive.
`Cc1ccc(NC(=O)CN2CCc3cc4c(cc3C2)OCCCO4)cc1` gave KCNK3 inh inactive, KCNK9 block inactive, hERG protect -8.3, KCNQ1 act inactive and KCNQ1 block inactive.
CCCCNC(=O)c1sc(=S)n2c1[nH]c(=O)c1ccccc12 was read as KCNK3 inh inactive, KCNK9 block inactive, hERG protect -30.9, KCNQ1 act inactive, KCNQ1 block inactive and Cl transport mod -1.01.
`COCCn1c(SCc2ccc(OC)c(F)c2)nc2ccccc2c1=O` gave KCNK3 inh -11.9*, KCNK9 block -16.1*, hERG protect -15.1, KCNQ1 act inactive, KCNQ1 block inactive, Cl transport mod -0.314, KCNK9 inh conf 79.0%*, Kir2-1 spec inactive, KCNK9 uninduced 64.5%*, KCNK3 confirm 106.0* and KCNK3 noninduced inactive.
For CCCCOC1(c2ccccc2)OC(=O)c2ccccc21 (stereo not drawn) the results were KCNK3 inh inactive, KCNK9 block -15.7*, hERG protect -8.6, KCNQ1 act inactive, KCNQ1 block inactive, Cl transport mod -0.185, KCNK9 inh conf 54.5%*, Kir2-1 spec inactive, KCNK9 uninduced 51.5%*, KCNK3 confirm 100.7* and KCNK3 noninduced inactive.
Screening Cc1cc(NC(=O)c2cccc(COc3ccc(Br)cc3)c2)no1 returned KCNK3 inh -8.88*, KCNK9 block -11.2*, hERG protect -9.2, KCNQ1 act inactive, KCNQ1 block inactive, Cl transport mod 1.35, KCNK9 inh conf inactive, Kir2-1 spec inactive, KCNK9 uninduced inactive, KCNK3 confirm 65.3* and KCNK3 noninduced inactive.
COc1ccc(NC(=O)c2cc3ccccc3cc2OC)cc1 was read as KCNK3 inh -10.6*, KCNK9 block inactive, hERG protect -9.4, KCNQ1 act inactive, KCNQ1 block inactive, KCNK3 confirm 111.7* and KCNK3 noninduced inactive.
`CSCCC(NC(=O)c1ccccc1)C(=O)NCCCSc1ccccc1` (stereo not drawn) gave KCNK3 inh inactive.
Screening Cc1ccc(S(=O)(=O)N(C)c2ccc3ccccc3c2)cc1 returned KCNK3 inh -9.36*, KCNK9 block inactive, hERG protect -37.9, KCNQ1 act inactive, KCNQ1 block inactive, Cl transport mod -1.4, KCNK3 confirm 121.7* and KCNK3 noninduced 0.126*.

Screening results deposited in PubChem by several laboratories.
